Measurements reported in ChEMBL document CHEMBL1157552, “Antimalarial and antitubercular nostocarboline and eudistomin derivatives: synthesis, in vitro and in vivo biological evaluation” (Bioorg Med Chem, 2010).
Counter-ions that a name gives are not always drawn.

Assays:
[1] = system: Corynebacterium glutamicum; assay: Antitubercular activity against Corynebacterium glutamicum ATCC 13032; assay type: functional
Method in brief: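 Grown in 7H9 medium; susceptibility determined by resazurin reduction. MIC99 is the lowest drug concentration preventing growth of 99% of cells.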

[2] = system: Mycolicibacterium smegmatis; assay: Antitubercular activity against Mycobacterium smegmatis mc2 155; assay type: functional; conditions: str. MC2 155
[3] = system: Mycobacterium tuberculosis; assay: Antitubercular activity against Mycobacterium tuberculosis H37Rv; assay type: functional
[4] = system: Plasmodium berghei; assay: Antiparasitic activity against Plasmodium berghei infected in mice (Mus musculus) assessed as reduction of parasitaemia at 50 mg/kg, intraperitoneally administered 4, 24, 48, 72 hrs post infection measured 24 hrs of last treatment on day 4 relative to control; assay type: functional; design: scale not given: the % may be the effect or the level left; conditions: route intraperitoneal
Method in brief: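 Compounds formulated in DMSO/water and given i.p. at 50 mg/kg, 4 doses, to P. berghei-infected mice. Parasitaemia measured by FACS on day 4 post infection, 24 h after the last dose. Activity is the difference in mean % parasitaemia between control (n = 5 mice) and treated groups, as % of control. Mean survival time was also recorded.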

[5] = system: Leishmania donovani; assay: Antiparasitic activity against Leishmania donovani MHOM-ET-67/L82 axenic amastigotes; assay type: functional, organism-based
[6] = Selectivity ratio of IC50 for rat L6 cells to IC50 for Plasmodium falciparum K1; assay type: ADME, cell-based; conditions: L6 cells (cytotoxicity) versus Plasmodium falciparum K1, read-out: Ratio IC50
[7] = system: Plasmodium falciparum; assay: Antiparasitic activity against Plasmodium falciparum K1; assay type: functional, organism-based
Method in brief: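 Tested against erythrocytic stages of the K1 strain.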

[8] = system: Trypanosoma brucei rhodesiense; assay: Antiparasitic activity against Trypanosoma brucei rhodesiense STIB 900; assay type: functional, organism-based
Method in brief: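 Tested against bloodstream forms of STIB 900.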

[9] = system: Trypanosoma cruzi; assay: Antiparasitic activity against Trypanosoma cruzi Tulahuen C2C4; assay type: functional, organism-based
Method in brief: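 Tested against Tulahuen C2C4 amastigotes grown in L6 rat skeletal myoblasts.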

[10] = system: L6; assay: Cytotoxicity against rat L6 cells; assay type: cell-based
[11] = system: Plasmodium berghei; assay: Antiparasitic activity against Plasmodium berghei infected in mice (Mus musculus) assessed as survival days at 50 mg/kg, intraperitoneally administered 4, 24, 48, 72 hrs post infection; assay type: functional; conditions: route intraperitoneal
Method in brief: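 Infected mice received the compounds formulated in DMSO/water, given i.p. as 4 × 50 mg/kg. Parasitaemia was measured by FACS on day 4 post infection, 24 h after the last treatment. Activity was taken as the reduction in mean % parasitaemia versus the untreated control group (n = 5 mice). Mean survival time in days was recorded.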

Compound	MIC99 [1]	MIC99 [2]	MIC99 [3]	Activity [4]	IC50 [5]	selectivity ratio [6]	IC50 [7]	IC50 [8]	IC50 [9]	IC50 [10]	Survival [11]
Clc1ccc2[nH]c3c[n+](CCCCCCCCCCCC[n+]4ccc5c(c4)[nH]c4ccc(Cl)cc45)ccc3c2c1	14 µM	17 µM	7 µM								
Clc1ccc2[nH]c3c[n+](Cc4ccc(C[n+]5ccc6c(c5)[nH]c5ccc(Cl)cc56)cc4)ccc3c2c1	> 17 µM	> 170 µM	> 17 µM								
Clc1ccc2[nH]c3c[n+](C/C=C\C[n+]4ccc5c(c4)[nH]c4ccc(Cl)cc45)ccc3c2c1.[Cl-].[Cl-]	5 µM	> 188 µM	9 µM	11.53%							
Clc1ccc2[nH]c3c[n+](CCCCCC[n+]4ccc5c(c4)[nH]c4ccc(Cl)cc45)ccc3c2c1.[Br-].[Br-]	8 µM	20 µM	8 µM	0%							
Clc1ccc2[nH]c3c[n+](CCCCCCCC[n+]4ccc5c(c4)[nH]c4ccc(Cl)cc45)ccc3c2c1	7 µM	147 µM	7 µM								
Clc1ccc2[nH]c3c[n+](CCCCCCCCCC[n+]4ccc5c(c4)[nH]c4ccc(Cl)cc45)ccc3c2c1	14 µM	> 142 µM	4 µM								
Clc1ccc2[nH]c3c[n+](Cc4ccc(-c5ccc(C[n+]6ccc7c(c6)[nH]c6ccc(Cl)cc67)cc5)cc4)ccc3c2c1.[Cl-].[Cl-]	> 15 µM	152 µM	> 15 µM	0%							
Clc1ccc2[nH]c3c[n+](CCOCC[n+]4ccc5c(c4)[nH]c4ccc(Cl)cc45)ccc3c2c1.[Cl-].[Cl-]	9 µM	46 µM	18 µM	2.6%							
Clc1ccc2[nH]c3c[n+](Cc4cccc(C[n+]5ccc6c(c5)[nH]c5ccc(Cl)cc56)c4)ccc3c2c1	20 µM	50 µM	20 µM								
C[n+]1ccc2c(c1)[nH]c1ccc(Br)cc12.[I-]				0%	> 230 µM	4780	0.018 µM	47.2 µM	132 µM	86.1 µM	
CCCC[n+]1ccc2c(c1)[nH]c1ccc(Br)cc12					35.1 µM	60	1.15 µM	11.7 µM	35.3 µM	68.7 µM	
CC[n+]1ccc2c(c1)[nH]c1ccc(Cl)cc12.[I-]				15.36%	251 µM	250	0.452 µM	36.8 µM	100 µM	113 µM	
C=CC[n+]1ccc2c(c1)[nH]c1ccc(Cl)cc12					196 µM	152	0.831 µM	33.5 µM	57.8 µM	126 µM	
Brc1ccc2[nH]c3c[n+](Cc4ccc5ccccc5c4)ccc3c2c1					17.7 µM	11	0.481 µM	4.1 µM	7.5 µM	5.1 µM	
CC[n+]1ccc2c(c1)[nH]c1c(Br)cccc12					> 223 µM	23	6.62 µM	25 µM	170 µM	153 µM	
C=CC[n+]1ccc2c(c1)[nH]c1c(Br)cccc12					123 µM	17	6.74 µM	26.2 µM	154 µM	112 µM	
Fc1ccc(C[n+]2ccc3c(c2)[nH]c2c(Br)cccc23)cc1					53.4 µM	5	3.28 µM	3.8 µM	28.7 µM	17.5 µM	
Clc1ccc2[nH]c3c[n+](CCCc4ccccc4)ccc3c2c1					18.6 µM	44	1.61 µM	6.2 µM	20.9 µM	71.3 µM	
CCCC[n+]1ccc2c(c1)[nH]c1ccc(Cl)cc12					112 µM	46	1.62 µM	11.6 µM	104 µM	74 µM	

Compound	MIC99 [1]	MIC99 [2]	MIC99 [3]	Activity [4]	IC50 [5]	selectivity ratio [6]	IC50 [7]	IC50 [8]	IC50 [9]	IC50 [10]	Survival [11]
Clc1ccc2[nH]c3c[n+](Cc4ccccc4)ccc3c2c1					113 µM	9	3 µM	6.2 µM	24.6 µM	27 µM	
Fc1ccc(C[n+]2ccc3c(c2)[nH]c2ccc(Cl)cc23)cc1					110 µM	24	4.67 µM	18.1 µM	87.7 µM	111 µM	
CC[n+]1ccc2c(c1)[nH]c1ccc(Br)cc12.[I-]				13.25%	> 223 µM	2440	0.032 µM	26.4 µM	90.5 µM	78.8 µM	
COC(=O)CCC[n+]1ccc2c(c1)[nH]c1ccc(Br)cc12					> 203 µM	70	2.33 µM	111 µM	64.6 µM	162 µM	
Fc1ccc(C[n+]2ccc3c(c2)[nH]c2ccc(Br)cc23)cc1					16.4 µM	13	1.76 µM	4.7 µM	13.3 µM	22.6 µM	
Fc1cccc(C[n+]2ccc3c(c2)[nH]c2ccc(Br)cc23)c1					11 µM	19	2.15 µM	5.6 µM	25.9 µM	41.5 µM	
O=[N+]([O-])c1ccc(C[n+]2ccc3c(c2)[nH]c2ccc(Cl)cc23)cc1					146 µM	19	2.21 µM	21.3 µM	32.8 µM	42.2 µM	
O=[N+]([O-])c1ccc(C[n+]2ccc3c(c2)[nH]c2ccc(Br)cc23)cc1					38.2 µM	14	1.33 µM	10.8 µM	14.1 µM	18.1 µM	
Brc1cccc2c1[nH]c1c[n+](Cc3ccc4ccccc4c3)ccc12					46.4 µM	7	0.502 µM	4.4 µM	7.9 µM	3.7 µM	
Brc1ccc2[nH]c3c[n+](CCCc4ccccc4)ccc3c2c1					20.4 µM	60	0.459 µM	4.5 µM	12.6 µM	27.5 µM	
C=CC[n+]1ccc2c(c1)[nH]c1ccc(Br)cc12.[Br-]				3.57%	20.1 µM	266	0.492 µM	17.4 µM	86.6 µM	131 µM	
COC(=O)CCC[n+]1ccc2c(c1)[nH]c1ccc(Cl)cc12					117 µM	66	3.14 µM	106 µM	115 µM	207 µM	
Brc1ccc2[nH]c3c[n+](Cc4ccccc4)ccc3c2c1					21.2 µM	26	2.37 µM	5.2 µM	16.3 µM	61.6 µM	
Brc1cccc2c1[nH]c1c[n+](Cc3ccccc3)ccc12					66.5 µM	11	2.58 µM	7 µM	42.9 µM	28.7 µM	
C[n+]1c2ccccc2cc2[n-]c3ccccc3c21 [CRYPTOLEPINE HYDROCHLORIDE]						9					
O=C1c2ccccc2-[n+]2ccc3c([nH]c4ccccc43)c21 [FASCAPLYSIN CHLORIDE]						50	0.184 µM				
C[n+]1cc2[nH]c3ccccc3c2c2ccccc21 [ISONEOCRYPTOLEPINE]						18					
C[n+]1ccc2c(c1)[nH]c1ccccc12 [NORMELINONINE F]						> 853					
C[n+]1ccc2c(c1)[nH]c1ccc(Cl)cc12.[I-] [NOSTOCARBOLINE]	> 29 µM	290 µM	> 29 µM	49.6%							7.3 days
